From PubChem BioAssay AID602134 (Broad Institute, 2011)
Calls of active or inactive are those of the source.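 The calls were made as follows: active = falling transferrin uptake with a fitted half-maximal potency at or below twice the top valid tested dose; inconclusive = flat fit with a 30 to 70% drop, or poor fit; inactive = the rest.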

assay: transferrin endocytosis inhibition in mSR-BI cells, dose response, selectivity assay for SR-BI HDL uptake inhibitor project, imaging, Alexa594-transferrin, dry powder (AID 602134); conditions: series mostly up to 35 µM
In short: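 test system = mSR-BI cells | incubation = transferrin uptake 30 min at 37 °C, stopped on ice | measured by = high-content fluorescence imaging of Alexa-594 transferrin, DAPI nuclear stain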

Structure (SMILES) | outcome
CC(=O)N1CCc2cc(-c3nc(NC(=O)c4cccc(OC(F)(F)F)c4)sc3C)ccc21 | inactive
C[C@@H]1CN([C@H](C)CO)C(=O)c2cc(NC(=O)Cc3cn(C)c4ccccc34)ccc2O[C@H]1CN(C)S(=O)(=O)c1ccc(Cl)cc1 | inactive
COCC(=O)N1CCc2cc(-c3csc(NC(=O)c4cc(OC)cc(OC)c4)n3)ccc21 | inactive
COc1c(NC(=O)C(=O)c2ccc(OCCN3CCOCC3)c3ccccc23)cc(C(C)(C)C)cc1NS(C)(=O)=O | inactive
CCNC(=O)N1CCc2cc(-c3csc(NC(=O)c4cc(OC)cc(OC)c4)n3)ccc21 | inactive
CCC(=O)N1CCc2cc(-c3csc(NC(=O)c4cccc(OC)c4)n3)ccc21 | inactive
COc1ccc(-c2cc(CC(=O)N(C3CCCCC3)C(C)C(=O)NC3CCCC3)no2)cc1OC (configuration not stated) | inactive
CCC(=O)N1CC(C)(C)c2cc(-c3csc(NC(=O)c4cc(OC)cc(OC)c4)n3)ccc21 | inactive
COc1cc(OC)cc(C(=O)Nc2nc(-c3ccc4c(c3)CCN4C(=O)CN(C)C)cs2)c1 | inactive
C[C@H](C(=O)NC1CCCC1)N(C(=O)Cn1nnc(-c2ccc3c(c2)OCO3)n1)C1CCCCC1 | inactive
CCCCCCC1CCC/C1=N\NC(N)=S (configuration not stated) | inactive
CCC(=O)N1CCc2cc(-c3csc(NC(=O)c4ccc(F)c(OC)c4)n3)ccc21 | inactive
